Results reported in ChEMBL document CHEMBL3860087, “New Broad-Spectrum Antibacterial Amphiphilic Aminoglycosides Active against Resistant Bacteria: From Neamine Derivatives to Smaller Neosamine Analogues” (J Med Chem, 2016).
Converted amounts (≈) assume the structure as drawn.

What was measured:
Pseudomonas aeruginosa [1] = experiment: Induction of inner membrane permeabilization of Pseudomonas aeruginosa ATCC 27853 at 150 uM after 15 mins by propidium iodide staining-based fluorescence assay relative to control; type: functional
Pseudomonas aeruginosa [2] = experiment: Induction of inner membrane permeabilization of Pseudomonas aeruginosa ATCC 27853 at 5 uM after 15 mins by propidium iodide staining-based fluorescence assay relative to control; type: functional
Procedure, shortened: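 P. aeruginosa ATCC 27853 from TSA colony, overnight in MHB-CA at 37 °C with shaking, diluted 100-fold and grown 4 h to mid-log (OD620 ~0.4–0.5). Suspension (OD600 0.05) with PI (3 mM stock diluted 10^3-fold) plus compound in HEPES (1–10 μM final). Fluorescence ex 540/em 610 nm at 25 °C after 15 min; normalized to CTAB 150 μM (100%) and imipenem (0%).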

Staphylococcus aureus [3] = experiment: Antibacterial activity against Staphylococcus aureus ATCC 25923 by microdilution method; type: functional
Procedure, shortened: (§1)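 Broth microdilution per CLSI in cation-adjusted Mueller–Hinton broth. Strains were grown overnight at 37 °C on trypticase soy agar, and a fresh culture was used. Starting inoculum was 10^6 cells.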

Staphylococcus aureus [4] = experiment: Antibacterial activity against NorA expressing Staphylococcus aureus 1 by microdilution method
Staphylococcus aureus [5] = experiment: Antibacterial activity against healthcare-acquired methicillin-resistant Staphylococcus aureus ATCC 33592 by microdilution method; type: functional; procedure, shortened: as §1
Pseudomonas aeruginosa [6] = experiment: Antibacterial activity against Pseudomonas aeruginosa ATCC 27853 by microdilution method; type: functional
Procedure, shortened: (§2)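 Strains grown overnight at 37 °C on trypticase soy agar; MIC by broth microdilution from fresh culture in cation-adjusted Mueller–Hinton broth, starting inoculum 10^6 cells, following CLSI recommendations.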

Pseudomonas aeruginosa [7] = experiment: Antibacterial activity against AAC6'-2A expressing Pseudomonas aeruginosa F03 by microdilution method; type: functional; procedure, shortened: as §2
Pseudomonas aeruginosa [8] = experiment: Antibacterial activity against MexXY expressing Pseudomonas aeruginosa PA22 by microdilution method; type: functional; procedure, shortened: as §2
Pseudomonas aeruginosa [9] = experiment: Antibacterial activity against triABC deficient Pseudomonas aeruginosa PA406 by microdilution method; type: functional; procedure, shortened: as §2
Acinetobacter lwoffii [10] = experiment: Antibacterial activity against Acinetobacter lwoffii ATCC 17925 by microdilution method; type: functional; procedure, shortened: as §2
Acinetobacter lwoffii [11] = experiment: Antibacterial activity against APH3'-VIA expressing Acinetobacter lwoffii AI.88-483 by microdilution method; type: functional; procedure, shortened: as §2
Escherichia coli [12] = experiment: Antibacterial activity against AAC6'-IB expressing Escherichia coli PAZ505H8101 by microdilution method; type: functional; procedure, shortened: as §2
Escherichia coli [13] = experiment: Antibacterial activity against ANT2''-IA expressing Escherichia coli L8058.1 by microdilution method; type: functional; procedure, shortened: as §2
Klebsiella pneumoniae = experiment: Antibacterial activity against Klebsiella pneumoniae ATCC 700603 by microdilution method; type: functional; procedure, shortened: as §2
[14] = (§3) Cytotoxicity against mouse J774 cells assessed as cell viability at 10 uM after 24 hrs by MTT assay relative to control; type: toxicity, cell-based; details: J774 cells, read-out: Activity
Procedure, shortened: (§4)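 Murine J774 macrophages exposed 24 h to 10 or 30 μM compound, then 1 h with 0.2 mg/mL MTT; reaction stopped with DMSO, OD read at 570 nm as metabolic-activity viability. Number of independent experiments given per value.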

[15] = (§5) Cytotoxicity against mouse J774 cells assessed as cell viability at 30 uM after 24 hrs by MTT assay relative to control; type: toxicity, cell-based; details: J774 cells, read-out: Activity; procedure, shortened: as §4
Escherichia coli [16] = experiment: microbe, parasite or virus in culture; details: ATCC 25922
Pseudomonas aeruginosa [17] = experiment: Ratio of MIC for Pseudomonas aeruginosa ATCC 27853 after 9 serial passages to MIC for Pseudomonas aeruginosa ATCC 27853 prior to serial passages; type: functional
Pseudomonas aeruginosa [18] = experiment: Induction of inner membrane permeabilization of Pseudomonas aeruginosa ATCC 27853 after 15 mins by propidium iodide staining-based fluorescence assay; type: functional
Procedure, shortened: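 Mid-log P. aeruginosa (OD620 ~0.4–0.5, grown in CA-MHB at 37 °C, 130 rpm) was adjusted to OD600 0.05. A 3 mM propidium iodide stock was diluted 10^3-fold in the suspension. Compounds in HEPES were added at final 1–10 μM. Fluorescence (ex 540/em 610 nm) was read at 25 °C after 15 min stabilization. Values were normalized to 150 μM CTAB (100%) and imipenem (0%).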

Pseudomonas aeruginosa [19] = experiment: Ratio of MIC for Pseudomonas aeruginosa ATCC 27853 after 4 serial passages to MIC for Pseudomonas aeruginosa ATCC 27853 prior to serial passages; type: functional
Mus musculus [20] = species on record: Mus musculus; experiment: as §3; type: toxicity, cell-based; details: j774, 24 h, 10 µM; procedure, shortened: as §4
Mus musculus [21] = species on record: Mus musculus; experiment: as §5; type: toxicity, cell-based; details: j774, 24 h, 30 µM; procedure, shortened: as §4

**Q.** With Hexadecyltrimethylammonium bromide as the compound, how does the Activity (Pseudomonas aeruginosa [1]) read?
**A.** 100%

**Q.** Which Activity (Pseudomonas aeruginosa [2]) does the source give for CCCCCCCCCO[C@@H]1[C@@H](N)[C@@H](O[C@H]2[C@H](O)[C@@H](O)[C@H](N)C[C@@H]2N)O[C@H](CN)[C@H]1OCCCCCCCCC here?
**A.** 25%

**Q.** And the MIC (Staphylococcus aureus [3])?
**A.** 4 µg/mL (≈ 6.96 µM)

**Q.** And the MIC (Staphylococcus aureus [4])?
**A.** 2 µg/mL (≈ 3.48 µM)

**Q.** And the MIC (Staphylococcus aureus [5])?
**A.** 4 µg/mL (≈ 6.96 µM)

**Q.** What about the MIC (Pseudomonas aeruginosa [6]) of the same compound?
**A.** 8 to 16 µg/mL (≈ 13.9 to 27.8 µM)

**Q.** What about the MIC (Pseudomonas aeruginosa [7]) of the same compound?
**A.** 8 to 16 µg/mL (≈ 13.9 to 27.8 µM)

**Q.** And the MIC (Pseudomonas aeruginosa [8])?
**A.** 8 to 16 µg/mL (≈ 13.9 to 27.8 µM)

**Q.** And the MIC (Pseudomonas aeruginosa [9])?
**A.** 8 to 16 µg/mL (≈ 13.9 to 27.8 µM)

**Q.** What about the MIC (Acinetobacter lwoffii [10]) of the same compound?
**A.** 2 to 4 µg/mL (≈ 3.48 to 6.96 µM)

**Q.** And the MIC (Acinetobacter lwoffii [11])?
**A.** 32 µg/mL (≈ 55.7 µM)

**Q.** What about the MIC (Escherichia coli [12]) of the same compound?
**A.** 2 to 4 µg/mL (≈ 3.48 to 6.96 µM)

**Q.** And the MIC (Escherichia coli [13])?
**A.** 4 to 8 µg/mL (≈ 6.96 to 13.9 µM)

**Q.** And the MIC (Klebsiella pneumoniae)?
**A.** 16 to 32 µg/mL (≈ 27.8 to 55.7 µM)

**Q.** And the viability at 24 h, 10 µM [14]?
**A.** 82.7%

**Q.** And the viability at 24 h, 30 µM [15]?
**A.** 48.6%

**Q.** What about the MIC (Escherichia coli [16]) of the same compound?
**A.** 4 to 8 µg/mL (≈ 6.96 to 13.9 µM)

**Q.** Which results are given for NC[C@H]1O[C@H](O[C@H]2[C@H](O)[C@@H](O)[C@H](N)C[C@@H]2N)[C@H](N)[C@@H](OCCCc2ccc3ccccc3c2)[C@@H]1OCCCc1ccc2ccccc2c1?
**A.** MIC (Staphylococcus aureus [3]): 2 to 4 µg/mL (≈ 3.04 to 6.07 µM); MIC (Staphylococcus aureus [4]): 0.5 to 1 µg/mL (≈ 0.759 to 1.52 µM); MIC (Staphylococcus aureus [5]): 1 to 2 µg/mL (≈ 1.52 to 3.04 µM); MIC (Pseudomonas aeruginosa [6]): 4 µg/mL (≈ 6.07 µM); MIC (Pseudomonas aeruginosa [7]): 8 µg/mL (≈ 12.1 µM); MIC (Pseudomonas aeruginosa [8]): 16 µg/mL (≈ 24.3 µM); MIC (Pseudomonas aeruginosa [9]): 4 µg/mL (≈ 6.07 µM); MIC (Acinetobacter lwoffii [10]): 2 to 4 µg/mL (≈ 3.04 to 6.07 µM); MIC (Acinetobacter lwoffii [11]): 32 to 64 µg/mL (≈ 48.6 to 97.1 µM); MIC (Escherichia coli [12]): 2 µg/mL (≈ 3.04 µM); MIC (Escherichia coli [13]): 4 to 8 µg/mL (≈ 6.07 to 12.1 µM); MIC (Klebsiella pneumoniae): 64 µg/mL (≈ 97.1 µM); viability at 24 h, 10 µM [14]: 87.7%; viability at 24 h, 30 µM [15]: 66.9%; Ratio (Pseudomonas aeruginosa [17]): 15; MIC (Escherichia coli [16]): 16 to 32 µg/mL (≈ 24.3 to 48.6 µM)

**Q.** What does the source list for CCCCCCCCCO[C@@H]1[C@@H](N)[C@@H](OCC(O)CNCCCN)O[C@H](CN)[C@H]1OCCCCCCCCC (mixture of isomers)?
**A.** Activity (Pseudomonas aeruginosa [2]): 25%; MIC (Staphylococcus aureus [3]): 2 µg/mL; MIC (Staphylococcus aureus [4]): 2 µg/mL; MIC (Staphylococcus aureus [5]): 2 µg/mL; MIC (Pseudomonas aeruginosa [6]): 8 µg/mL; MIC (Pseudomonas aeruginosa [7]): 8 µg/mL; MIC (Pseudomonas aeruginosa [8]): 8 µg/mL; MIC (Pseudomonas aeruginosa [9]): 4 µg/mL; MIC (Acinetobacter lwoffii [10]): 2 µg/mL; MIC (Acinetobacter lwoffii [11]): 8 µg/mL; MIC (Escherichia coli [12]): 4 µg/mL; MIC (Escherichia coli [13]): 8 µg/mL; MIC (Klebsiella pneumoniae): 32 µg/mL; viability at 24 h, 10 µM [14]: 101%; viability at 24 h, 30 µM [15]: 71.6%; MIC (Escherichia coli [16]): 8 µg/mL

**Q.** Which Activity (Pseudomonas aeruginosa [18]) does the source give for C[C@@H](O)[C@H]1C(=O)N2C(C(=O)O)=C(SCCNC=N)C[C@H]12 [IMIPENEM ANHYDROUS] here?
**A.** 0%

**Q.** For O=C(O)c1cn(C2CC2)c2cc(N3CCNCC3)c(F)cc2c1=O [CIPROFLOXACIN], which Ratio (Pseudomonas aeruginosa [19]) is on record?
**A.** 15

**Q.** Which MIC (Staphylococcus aureus [3]) does the source give for NC[C@H]1O[C@H](O[C@H]2[C@H](O)[C@@H](OCc3ccc4ccccc4c3)[C@H](N)C[C@@H]2N)[C@H](N)[C@@H](OCc2ccc3ccccc3c2)[C@@H]1O here?
**A.** 8 µg/mL (≈ 13.3 µM)

**Q.** What about the MIC (Staphylococcus aureus [4]) of the same compound?
**A.** 4 to 8 µg/mL (≈ 6.64 to 13.3 µM)

**Q.** What about the MIC (Staphylococcus aureus [5]) of the same compound?
**A.** 8 to 16 µg/mL (≈ 13.3 to 26.5 µM)

**Q.** What about the MIC (Pseudomonas aeruginosa [6]) of the same compound?
**A.** 64 to 128 µg/mL (≈ 106 to 212 µM)

**Q.** What about the MIC (Pseudomonas aeruginosa [7]) of the same compound?
**A.** 64 to 128 µg/mL (≈ 106 to 212 µM)

**Q.** What about the MIC (Pseudomonas aeruginosa [8]) of the same compound?
**A.** > 128 µg/mL

**Q.** What about the MIC (Pseudomonas aeruginosa [9]) of the same compound?
**A.** 2 to 4 µg/mL (≈ 3.32 to 6.64 µM)

**Q.** And the MIC (Acinetobacter lwoffii [10])?
**A.** 4 to 8 µg/mL (≈ 6.64 to 13.3 µM)

**Q.** And the MIC (Acinetobacter lwoffii [11])?
**A.** 128 µg/mL (≈ 212 µM)

**Q.** What about the MIC (Escherichia coli [12]) of the same compound?
**A.** 32 µg/mL (≈ 53.1 µM)

**Q.** What about the MIC (Escherichia coli [13]) of the same compound?
**A.** 64 to 128 µg/mL (≈ 106 to 212 µM)

**Q.** What about the MIC (Klebsiella pneumoniae) of the same compound?
**A.** 128 µg/mL (≈ 212 µM)

**Q.** And the viability at 24 h, 10 µM [14]?
**A.** 86%

**Q.** And the viability at 24 h, 30 µM [15]?
**A.** 75.9%

**Q.** What about the MIC (Escherichia coli [16]) of the same compound?
**A.** 32 to 64 µg/mL (≈ 53.1 to 106 µM)

**Q.** With GENTAMICIN as the compound, how does the Activity (Mus musculus [20]) read?
**A.** 88.2%

**Q.** And the Activity (Mus musculus [21])?
**A.** 74.2%
